A short description of series [1]: Cytotoxicity against human MT4 cells. The format is cell-based.
Series [2] has as its system Human immunodeficiency virus 1. Nature of the series: Antiviral activity against HIV1 infected in human MT4 cells assessed as virus-induced cytopathic effect by MTT assay. In kind it is functional, organism-based. The conditions noted are these: Human immunodeficiency virus 1, MT4.
The target in series [3] is T1, Human immunodeficiency virus type 1 integrase (Human immunodeficiency virus 1, UniProt Q7ZJM1). Nature of the series: Inhibition of recombinant His6-tagged HIV-1 integrase 3' strand transfer activity.
T1 sequence (Q7ZJM1 whole entry): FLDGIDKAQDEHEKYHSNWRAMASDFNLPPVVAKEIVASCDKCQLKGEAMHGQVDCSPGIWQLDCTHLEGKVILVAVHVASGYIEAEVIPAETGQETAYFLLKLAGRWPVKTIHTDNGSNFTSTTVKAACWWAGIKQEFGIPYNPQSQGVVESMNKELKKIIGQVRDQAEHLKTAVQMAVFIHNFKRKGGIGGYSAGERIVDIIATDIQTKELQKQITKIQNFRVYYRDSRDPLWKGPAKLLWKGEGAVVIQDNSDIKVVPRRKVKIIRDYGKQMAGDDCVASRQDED
For series [4], the target named is T1, Human immunodeficiency virus type 1 integrase. Nature of the series: Inhibition of recombinant His6-tagged HIV-1 integrase 3' processing activity.
The nature of series [5]: Inhibition of recombinant His6-tagged HIV-1 integrase binding to FLAG-tagged LEDGF/p75 (unknown origin) interaction expressed in Escherichia coli BL21(DE3) at 20 uM treated 30 mins before LEDGF/p75 addition measured after 60 mins by quench assay. A digest of the protocol: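 Emission-quench counter-screen run like the IN–LEDGF/p75 AlphaScreen, with FLAG-tagged GST (500 nM final) instead of both proteins. Same buffer, Ni-chelate donor and anti-FLAG acceptor beads, 1 h at 30 °C, acceptor emission read. Reported as percent inhibition at a single compound concentration.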

Series [6] in a line: Inhibition of recombinant His6-tagged HIV-1 integrase binding to FLAG-tagged LEDGF/p75 (unknown origin) interaction expressed in Escherichia coli BL21(DE3) treated 30 mins before LEDGF/p75 addition measured after 60 mins by AlphaScreen assay. A digest of the protocol:
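His6-IN (300 nM final) with compound for 30 min at 4 °C. FLAG-LEDGF/p75 (300 nM final) added for 60 min at 4 °C. Ni-chelate donor and anti-FLAG acceptor beads added, 1 h at 30 °C, light exposure minimized. Acceptor emission read. IC50 is the 50% inhibition of the interaction.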

Consider `O=C(Nc1ccccn1)c1nc[nH]c1C(=O)N1CCC(O)CC1`, for which, in series [1], the 50% cytotoxic concentration (CC50) is greater than 20 µM. In addition, the EC50 in series [2] is greater than 20 µM. Further, the IC50 in series [3], in series [4] and in series [6] was greater than 20 µM throughout. In addition, the inhibition in series [5] is less than 50%.

In the case of `COC(=O)c1[nH]cnc1C(=O)Nc1ccc(F)cc1`, the 50% cytotoxic concentration (CC50) in series [1] is greater than 20 µM. Moreover, the EC50 in series [2] was greater than 20 µM. For the same compound, the IC50 in series [3], in series [4] and in series [6] was greater than 20 µM in each case. Besides, the inhibition in series [5] is less than 50%.

Regarding `O=C(Nc1ccccc1O)c1nc[nH]c1C(=O)N1CCC(O)CC1`, the CC50 in series [1] was greater than 20 µM. Also, in series [2], the EC50 was greater than 20 µM. The IC50 in series [3], in series [4] and in series [6] was greater than 20 µM in each case. In addition, the inhibition in series [5] is less than 50%.

In series [1], `Nc1ccc(NC(=O)c2nc[nH]c2C(=O)O)cc1` gave a CC50 greater than 20 µM. In addition, in series [2], the EC50 is greater than 20 µM. Further, the IC50 in series [3] was greater than 20 µM; in series [4] it was greater than 20 µM; in series [6] it was 1 µM. In addition, the inhibition in series [5] is less than 50%.

As for `O=C(Nc1ccccc1O)c1nc[nH]c1C(=O)N1CCOCC1`, in series [1], the CC50 was greater than 20 µM. For the same compound, in series [2], the EC50 is greater than 20 µM. For the same compound, the IC50 in series [3], in series [4] and in series [6] was greater than 20 µM each time. Also, in series [5], the inhibition is less than 50%.

`O=C(Nc1ccccc1O)c1nc[nH]c1C(=O)N1CCNCC1` gave a CC50 in series [1] greater than 20 µM. In series [2], the EC50 was greater than 20 µM. The IC50 in series [3], in series [4] and in series [6] was greater than 20 µM throughout. For the same compound, the inhibition in series [5] is less than 50%.

With `CNC(=O)c1[nH]cnc1C(=O)Nc1ccccn1`, the CC50 in series [1] was greater than 20 µM. Also, in series [2], the EC50 is greater than 20 µM. Also, the IC50 in series [3], in series [4] and in series [6] was greater than 20 µM each time. In series [5], the inhibition is less than 50%.

In turn, `O=C(Nc1ccccn1)c1nc[nH]c1C(=O)N1CCNCC1` displayed a CC50 in series [1] greater than 20 µM. The EC50 in series [2] is greater than 20 µM. For the same compound, the IC50 in series [3], in series [4] and in series [6] was greater than 20 µM throughout. Further, in series [5], the inhibition is less than 50%.

Compound `O=C(Nc1ccc(F)cc1)c1nc[nH]c1C(=O)O` came in with a cytotoxic concentration (CC50) in series [1] greater than 20 µM. Also, the EC50 in series [2] is greater than 20 µM. Moreover, the 50% inhibitory concentration (IC50) was greater than 20 µM in series [3], greater than 20 µM in series [4] and 10 µM in series [6]. Moreover, the inhibition in series [5] is less than 50%.

For `O=C(Nc1ccccn1)c1nc[nH]c1C(=O)N1CCOCC1`, the CC50 in series [1] was greater than 20 µM. For the same compound, in series [2], the EC50 is greater than 20 µM. Also, the IC50 in series [3], in series [4] and in series [6] was greater than 20 µM throughout. Moreover, in series [5], the inhibition was less than 50%.

The compound `NNC(=O)c1[nH]cnc1C(=O)Nc1ccccn1` displayed a CC50 in series [1] greater than 20 µM. For the same compound, the EC50 in series [2] was greater than 20 µM. The IC50 in series [3] is greater than 20 µM; in series [4], greater than 20 µM; in series [6], 0.4 µM. In addition, in series [5], the inhibition is less than 50%.

With `O=C(Nc1ccccc1)c1nc[nH]c1C(=O)O`, in series [1], the CC50 was greater than 20 µM. In addition, in series [2], the EC50 was greater than 20 µM. Further, the half-inhibitory concentration (IC50) was greater than 20 µM in series [3], greater than 20 µM in series [4] and 6 µM in series [6]. The inhibition in series [5] was less than 50%.

The compound `O=C(NCc1ccc(F)cc1)c1nc[nH]c1C(=O)O` gave a CC50 in series [1] greater than 20 µM. Moreover, the EC50 in series [2] was greater than 20 µM. Also, the IC50 in series [3], in series [4] and in series [6] was greater than 20 µM each time. In addition, the inhibition in series [5] is less than 50%.

Compound `Cc1ccc(NC(=O)c2[nH]cnc2C(=O)NN)cc1` yielded a CC50 in series [1] greater than 20 µM. Besides, the EC50 in series [2] is greater than 20 µM. Further, the half-maximal inhibitory concentration (IC50) was greater than 20 µM in series [3], greater than 20 µM in series [4] and 16 µM in series [6]. In series [5], the inhibition is less than 50%.

In series [1], `O=C(Nc1ccccn1)c1nc[nH]c1C(=O)O` yielded a CC50 greater than 20 µM. The EC50 in series [2] was greater than 20 µM. The IC50 was greater than 20 µM in series [3], greater than 20 µM in series [4] and 13 µM in series [6]. The inhibition in series [5] was less than 50%.

For `O=C(Nc1ccc([N+](=O)[O-])cc1)c1nc[nH]c1C(=O)O`, the CC50 in series [1] is greater than 20 µM. Moreover, in series [2], the EC50 was greater than 20 µM. Besides, the IC50 is greater than 20 µM in series [3], greater than 20 µM in series [4] and 5.3 µM in series [6]. In addition, the inhibition in series [5] was less than 50%.

Source of the values: ChEMBL document CHEMBL2417400, “Discovery of a novel 5-carbonyl-1H-imidazole-4-carboxamide class of inhibitors of the HIV-1 integrase-LEDGF/p75 interaction” (Bioorg Med Chem, 2013).
